Assay outcomes: PubChem BioAssay, Johns Hopkins Ion Channel Center
This is a sample that favours compounds with a hit; in the whole collection about 3.5% have one here.
RGS4 pot – RGS4 potentiation or activation. B-score at 10 µM. 310,000 compounds, 0.92% hits. HEK293 M3R/inducible RGS4, carbachol calcium flux Fluo4; active compounds read low;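 active = B-score of the integrated calcium signal more than 4 SD below the library mean, with starting fluorescence not abnormally high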;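 note: negative B-score means reduced calcium response which marks RGS4 activation or potentiation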
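Assay system: HEK293 FlpIn-TREx cells, stable M3R, doxycycline-inducible RGS4 / Probe or stimulus: carbachol, ECmax concentration / Times: overnight RGS4 induction, 30 min dye load 37 °C, 20 min compound RT / Signal: kinetic calcium fluorescence imaging with Fluo4-AM dye, 2 µM / Measure: Agonist-evoked peak-minus-minimum fluorescence over baseline, integrated ratio, B score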
MrgX1 antag – antagonists of human MrgX1 receptor. MRGX1-HEK293 calcium flux, Fluo-4, BAM8-22 antagonism; active compounds read low. B-score at 10 µM. 310,000 compounds, 1.3% hits. AID 588676;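 active = calcium-response B-score plate-corrected more than 3 library SD below zero, starting fluorescence within 5 deviations, no agonist response on first addition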;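 note: peak minus trough fluorescence over baseline after final BAM8-22 challenge near maximal dose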
Target sequence (Q96LB2 whole entry, looked up): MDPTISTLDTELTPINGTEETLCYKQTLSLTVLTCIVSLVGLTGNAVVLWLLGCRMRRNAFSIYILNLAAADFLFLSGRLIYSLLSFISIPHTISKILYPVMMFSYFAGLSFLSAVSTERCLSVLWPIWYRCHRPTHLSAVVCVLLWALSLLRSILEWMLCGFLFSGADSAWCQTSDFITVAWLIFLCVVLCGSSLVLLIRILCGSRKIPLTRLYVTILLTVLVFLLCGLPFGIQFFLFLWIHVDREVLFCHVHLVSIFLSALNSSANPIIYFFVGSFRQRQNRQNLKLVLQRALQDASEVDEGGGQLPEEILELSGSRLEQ
RGS4 block – inhibitors of human RGS4; B-score at 10 µM; 310,000 compounds, 0.45% hits; P49798; HEK293 M3R/RGS4 inducible, Fluo-4 calcium flux; active compounds read high; triggered by carbachol at its EC20;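 active = B-score, a plate-corrected calcium signal, over three deviations above library mean, with baseline fluorescence within five deviations of library mean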;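 note: RGS4 expression induced by doxycycline in cells with stable M3 receptor; B-score is computed from the integrated fluorescence ratio over baseline after carbachol; higher B-score means a larger calcium signal and so more RGS4 inhibition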
Target sequence (P49798 whole entry, looked up): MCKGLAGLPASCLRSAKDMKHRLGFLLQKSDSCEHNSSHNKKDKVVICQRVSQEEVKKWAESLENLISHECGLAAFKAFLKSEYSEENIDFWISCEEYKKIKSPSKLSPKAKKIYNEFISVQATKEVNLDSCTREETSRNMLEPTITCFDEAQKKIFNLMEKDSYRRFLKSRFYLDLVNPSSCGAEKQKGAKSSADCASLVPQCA
MrgX1 ag – human MrgX1 receptor agonism, primary screen. MrgX1-HEK293 cells, Fluo-4 calcium fluorescence, agonist mode; active compounds read high. Q96LB2. AID 588627. 310,000 compounds, 0.44% hits. B-score at 10 µM;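 active = calcium response B-score plate-corrected fluorescence ratio at least 3 library SD, with starting fluorescence B-score inside 5 SD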
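times = overnight plating, then 30 min 37 °C plus 30 min room-temperature dye loading | assay system = stable human MrgX1 HEK293 cell line | input = fifteen thousand cells per well | signal = kinetic calcium dye fluorescence, Fluo-4 NW | dosing = compound delivered in addition one of three | read-out = B-scored fluorescence response ratio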
MrgX1 PAM – allosterically activates human MrgX1 receptor signaling; Q96LB2; MrgX1-HEK293, Fluo-4 calcium flux, FDSS; active compounds read high; B-score at 10 µM; 310,000 compounds, 0.63% hits; AID 588675;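 active = plate-corrected calcium response at least 3 library SD above typical, normal starting fluorescence, not activating the receptor alone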;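 note: compound read alongside a low EC10 to EC30 dose of BAM8-22 agonist; peak minus trough fluorescence over baseline measured at the second addition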
RGS4 act valid – RGS4 activation, validation assay | HEK293 M3R/RGS4 inducible, carbachol calcium flux Fluo4 | 1,100 compounds, 89% hits | AID 602282 | inhibition, % at 10 µM | shares compounds with RGS4 pot;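 active = inhibition above 3 SD of the buffer control wells, cut at about 41% in these data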;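 note: signal is the integrated peak-minus-minimum Fluo4 fluorescence over baseline ratio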
M3R Ca counter – RGS4 activator counter-screen hit in non-induced cells; shares compounds with RGS4 pot; HEK293 M3R non-induced RGS4, Fluo4 calcium flux; after carbachol challenge at its EC90; inhibition, % at 10 µM; 1,100 compounds, 82% hits;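 active = inhibition exceeding 3 SD of buffer-only control wells, cut at about 26% in these data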;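 note: percent drop in integrated peak-minus-baseline over baseline Fluo4 ratio after carbachol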
RGS4 block valid – RGS4 inhibitor validation; shares compounds with RGS4 block; HEK293 M3R/RGS4, carbachol calcium Fluo-4 fluorescence; carbachol added at its EC20; 0 = buffer wells, 100 = carbachol control; calcium response, % at 10 µM; 1,700 compounds, 65% hits;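 active = duplicate-averaged calcium response above the buffer-only control mean plus 5 SD of those controls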;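 note: integrated fluorescence ratio F max minus min over baseline F0; higher response in RGS4-induced cells means RGS4 inhibition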
RGS4 uninduced – non-induced cell nonspecific activity of RGS4 inhibitors; shares compounds with RGS4 block; HEK293 M3R non-induced, carbachol calcium Fluo-4; submaximal (EC20) carbachol stimulus; buffer wells 0%, carbachol control wells 100%; activity (percent), % at 10 µM; 1,900 compounds, 20% hits; AID 493000; call rule not given here;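 note: RGS4 induction absent so cells express M3R without RGS4; higher means more calcium signal and flags a non-specific hit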
M3R basal Ca ctr – second RGS4 inhibitor counter-screen in uninduced cells lacking carbachol. shares compounds with RGS4 block. calcium response (agonist-mode artifact), % at 10 µM. 1,900 compounds, 22% hits. HEK293 M3R/RGS4 non-induced, Fluo-4 calcium, no carbachol; normalised: buffer wells 0%, carbachol wells 100%;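 active = duplicate-averaged calcium rise in uninduced cells above buffer wells' mean plus 5 SD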
MrgX1 ag confirm – reconfirmed activator of human MrgX1 receptor signaling | shares compounds with MrgX1 ag | MrgX1-HEK293, Fluo-4 calcium fluorescence, FDSS | activation, % at 10 µM | 600 compounds, 78% hits | AID 602412;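 active = calcium signal rise, corrected for plate position, at least 3 library SD high, with starting brightness within 5 such deviations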; note: reference of the scale not given here
MrgX1 allo conf – confirmation of human MrgX1 receptor positive allosteric modulators | MrgX1-HEK293, Fluo-4 calcium fluorescence, FDSS | shares compounds with MrgX1 PAM | 1,200 compounds, 13% hits | activation (ratio percentage), % at 10 µM;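 active = ratio at least 3 SD above the weak peptide control, stable starting fluorescence, no direct agonism earlier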;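 note: compound followed by low BAM8-22 agonist challenge near EC20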
MrgX1 ant reconf – confirmation of human MrgX1 receptor antagonists; 2,300 compounds, 19% hits; remaining BAM8-22 calcium response % of control (active compounds read low), % at 10 µM; MrgX1-HEK293, BAM8-22 calcium flux, Fluo-4; active compounds read low; shares compounds with MrgX1 antag;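 active = remaining agonist calcium response no higher than 100% minus 3 SD of agonist-only control wells, with starting fluorescence near control levels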;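 note: agonist BAM8-22 given at a near maximal EC90 to ECmax level; peak minus minimum fluorescence divided by baseline after agonist addition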
HEK293 Ca flux – counter-screen for MrgX1 antagonists: effect in parental HEK293 cells; shares compounds with MrgX1 antag; Fluo-4 calcium fluorescence, FDSS; fluorescence ratio F(max-min)/F0 at 10 µM; 4,000 compounds, 2% hits;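 active = duplicate-averaged calcium fluorescence ratio at least three times the standard deviation of buffer wells, a nonspecific response in parental cells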
HEK293 Ca counter – activity in parental HEK293 cells without MrgX1 | AID 624114 | 4,000 compounds, 0.4% hits | fluorescence ratio F(max-min)/F0 at 10 µM | shares compounds with MrgX1 antag | parental HEK293 calcium flux, Fluo-4 fluorescence ratio; active compounds read high;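 active = calcium fluorescence ratio, averaged over duplicates, at least 3 SD of the buffer-well ratio, meaning a nonspecific response in receptor-free cells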;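 note: untransfected parental HEK293 lacking MrgX1 used as counterscreen for MrgX1 allosteric activators; fluorescence change taken during the second addition on a kinetic imager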
HEK293 Ca cntr2 – MrgX1 activator counter-screen hit in parental HEK293 cells; AID 624115; fluorescence ratio F(max-min)/F0 at 10 µM; Fluo-4 calcium fluorescence (FDSS); active compounds read high; 4,000 compounds, 8.7% hits; shares compounds with MrgX1 antag;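 active = calcium fluorescence ratio at least three times the spread of buffer wells, meaning a non-specific response in parental cells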
The depositor's hits bear a star; i = inactive; . = no result shown.

SMILES | RGS4 pot | MrgX1 antag | RGS4 block | MrgX1 ag | MrgX1 PAM | RGS4 act valid | M3R Ca counter | HEK293 Ca flux | HEK293 Ca counter | HEK293 Ca cntr2 | others
O=[N+]([O-])c1cc(NCCO)c(N2CCCCCC2)c2nonc12 | i | i | i | i | i | . | . | . | . | .
Cc1ccccc1C(=O)OC1CCN(C)CC1 | i | i | i | i | i | . | . | . | . | .
Cc1c(OCC(=O)N[C@@H](Cc2ccccc2)C(=O)O)ccc2c3c(c(=O)oc12)CCC3 | i | i | i | i | i | . | . | . | . | . | RGS4 block valid=i;RGS4 uninduced=i;M3R basal Ca ctr=i
C/C(=N\NC(=O)CNC(=O)c1ccc(F)cc1)c1ccco1 | i | i | i | i | i | . | . | . | . | .
COc1cc(OC)cc(C(=O)NC(=S)NNC(=O)[C@H]2C[C@@H]2c2ccccc2)c1 | -11* | i | i | 109* | i | 84* | 77* | i | i | 110* | MrgX1 ag confirm=580%*
O=S1(=O)CC2SC(=S)N(Cc3ccccc3)C2C1 (centres undefined) | i | i | i | i | i | . | . | . | . | .
Cc1c(CN2CCC(CO)(Cc3cccc(C(F)(F)F)c3)CC2)c2ccccc2n1C | i | i | i | i | i | . | . | . | . | .
CCCOc1ccc(C(=O)NC(=S)NNC(=O)c2c(-c3ccccc3)noc2C)cc1 | -11* | i | i | 105* | i | 92* | 82* | i | i | 115* | MrgX1 ag confirm=690%*
COc1ccccc1-c1nnc(SC(C)C(=O)O)n1-c1ccccc1 (centres undefined) | i | i | i | i | i | . | . | . | . | .
N#Cc1cc2c(nc1SCc1ccccc1)CCCCC2 | -9.8* | i | i | i | i | 82* | 84* | . | . | .
O=c1c2ccccc2nc(-c2ccco2)n1CCc1ccc(O)cc1 | i | i | i | i | i | . | . | . | . | .
CCN(CC)CC#CC(OC)(c1ccccc1)c1ccccc1 | -9.7* | i | i | i | 8* | 92* | 88* | i | i | i | MrgX1 allo conf=i
OC(CCN1CCOCC1)(c1ccc(Cl)cc1)C1CCCCC1 (centres undefined) | -9.8* | i | i | i | 6.8* | 93* | 94* | i | i | i | MrgX1 allo conf=i
COc1ccc(NC(=O)c2csc3c2CCCCC3)c(OC)c1 | i | i | i | i | 19* | . | . | i | i | i | MrgX1 allo conf=i
Cc1cc(C)n(-c2cc(C(C)(C)C)nc3c(-c4ccc(Cl)cc4)cnn23)n1 | i | i | 8.6* | i | i | . | . | . | . | . | RGS4 block valid=33%*;RGS4 uninduced=i;M3R basal Ca ctr=i
CCn1cc([N+](=O)[O-])c(C(=O)N2N=C(c3ccc4ccccc4c3)CC2c2ccccc2O)n1 (centres undefined) | i | i | i | i | i | . | . | . | . | . | RGS4 uninduced=i;M3R basal Ca ctr=i
Cc1cc(C)nc(/N=C(\N)Nc2ccc(OCc3ccccc3)cc2)n1 | -10* | i | i | 161* | i | 87* | 62* | i | i | 128* | MrgX1 ag confirm=590%*
Cc1ccc(Nc2nnc(-c3ccncc3)s2)c(Br)c1 | i | i | i | 49* | i | . | . | i | i | i | MrgX1 ag confirm=i
CCOc1ccc(N=C2NC(=O)S/C2=C\c2ccc(N(C)C)cc2)cc1 | i | i | i | 27* | i | . | . | 0.25* | i | 59* | MrgX1 ag confirm=261%*
COc1ccc(CC(=O)Nc2cccc(-c3nnc(-c4cccc(C)c4)o3)c2)cc1OC | -9.9* | -12* | i | i | i | 94* | 94* | i | i | i | MrgX1 ant reconf=5.5%*
Cc1ccc(C)c(OCC(=O)N2CCc3ccccc3C2)c1 | -7.7* | i | i | i | i | 56* | 84* | . | . | .
CC(=O)Nc1cccc(C(=O)/C=C/c2ccc(F)cc2)c1 | i | i | i | i | i | . | . | . | . | . | RGS4 block valid=i;RGS4 uninduced=i;M3R basal Ca ctr=10%*
C#CCOCCOCCOCCNc1nc(N2CCOCC2)nc(N2CCN(C(=O)CCCCCCCCCCNC(=O)[C@H]([C@@H](C)CC)n3cc(CCCCN=C(N)N)nn3)CC2)n1 | . | i | . | i | i | . | . | . | . | .
C/C(CC(=O)Nc1ccc(Cl)cc1Cl)=N\NC(=O)C(=O)N1CCCC1 | i | i | i | i | i | . | . | . | . | .
COCCNC(=S)N(CCCO)Cc1cc2cc3c(cc2[nH]c1=O)OCCO3 | i | i | i | i | i | . | . | . | . | . | RGS4 block valid=i;RGS4 uninduced=i;M3R basal Ca ctr=i
COc1ccc(C(C(=O)NCC2CCCO2)N(C(=O)CNC(=O)c2ccco2)c2cc(C)ccc2C)cc1OC (centres undefined) | i | i | i | i | i | . | . | . | . | .
COc1ccccc1N1CCN(C2CCCN(C(=O)CCc3ccccn3)C2)CC1 (centres undefined) | i | i | i | i | i | . | . | . | . | .
CCOC(=O)c1cccc(Nc2nc(-c3cccnc3)nc3ccccc23)c1 | -8.1* | -4.6* | i | i | i | 57* | 0 | i | i | i | MrgX1 ant reconf=i
